Common to all, as to type: functional
The subject of test [1] is Pseudomonas aeruginosa. As to the kind of experiment: Minimum Potentiation Concentration of EPI required to achieve an 8-fold reduction in antibiotic MIC of levofloxacin against MexABOprMover-expressing strain of Pseudomonas aeruginosa. In outline: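 P. aeruginosa PAM1723 in Mueller–Hinton broth, broth microdilution per NCCLS M7-A4, starting inoculum 10^6 CFU/mL, inhibitor titrated with levofloxacin; 18 h at 37 °C. Levofloxacin MIC read at 70% growth inhibition by OD 595 nm. Value is the inhibitor concentration giving an 8-fold drop in levofloxacin MIC, measured without serum.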

Test [2] in a line: Ratio of potentiation of aztreonam (AZT) with 10% horse serum to without serum. In outline:
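Ratio of aztreonam MPC8 with 10% horse serum to MPC8 without serum, both from Mueller–Hinton broth microdilution against PAM1723 (10^6 CFU/mL, 18 h, 37 °C, visual growth read-out).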

In test [3] the test system is Pseudomonas aeruginosa. As to the kind of experiment: Minimum Potentiation Concentration of EPI required to achieve an 8-fold reduction in antibiotic MIC of AZT against MexAB-OprM pump system in Pseudomonas aeruginosa with 10% horse serum. In outline: (§1)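 Broth microdilution in Mueller–Hinton broth, P. aeruginosa PAM1723, starting inoculum 10^6 CFU/mL, 18 h at 37 °C; run with and without 10% horse serum. Aztreonam MIC read by visual growth; MPC8 taken as lowest inhibitor concentration giving 8-fold reduction of aztreonam MIC.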

For test [4], the system named is Pseudomonas aeruginosa. As to the kind of experiment: Minimum Potentiation Concentration of EPI required to achieve an 8-fold reduction in antibiotic MIC of AZT against MexAB-OprM pump system in Pseudomonas aeruginosa without horse serum. Put shortly: as §1

Bounds are passed on as bounds.

On to `CC(C)c1csc(/C=C/c2cncc(NC(=O)Cc3ccccc3C(=O)O)c2)n1`, for which the results for the MPC8 in the test with Pseudomonas aeruginosa [1], with Pseudomonas aeruginosa [3] and in the test with Pseudomonas aeruginosa [4] were 2.5 µg/mL, 10 µg/mL and 5 µg/mL, respectively. Besides, the Ratio in test [2] amounted to 2.
Turning to `O=C(Cc1ccccc1C(=O)O)Nc1cccc(/C=C/c2nc(-c3ccccc3)cs2)c1`, the Ratio in test [2] turned out to be 32. Moreover, the MPC8 in the test with Pseudomonas aeruginosa [3] stood at 40 µg/mL; with Pseudomonas aeruginosa [4], 1.25 µg/mL.
For `CC(C)(C)c1csc(/C=C/c2cccc(NC(=O)Cc3ncccc3C(=O)O)c2)n1`, the MPC8 in the test on Pseudomonas aeruginosa [1] came out at 1.25 µg/mL; in the test on Pseudomonas aeruginosa [3], 20 µg/mL; in the test with Pseudomonas aeruginosa [4], 2.5 µg/mL. For the same compound, the Ratio in test [2] is 8.
For the compound `CC(C)c1csc(/C=C/c2cccc(NC(=O)C(O)c3ccccc3C(=O)O)c2)n1` (configuration not stated), the Ratio in test [2] was 16. In addition, the results for the MPC8 in the test on Pseudomonas aeruginosa [3] and in the test with Pseudomonas aeruginosa [4] were 40 µg/mL and 2.5 µg/mL, respectively.
For `CCC(C)(C(N)=O)c1csc(/C=C/c2cccc(NC(=O)Cc3ccccc3C(=O)O)c2)n1` (configuration not stated), the MPC8 in the test on Pseudomonas aeruginosa [1] was found to be 80 µg/mL; with Pseudomonas aeruginosa [3] it was 40 µg/mL; in the test with Pseudomonas aeruginosa [4] it was 20 µg/mL. In addition, in test [2], the Ratio turned out to be 2.
In the case of `O=C(Cc1ccccc1C(=O)O)Nc1cccc(/C=C/c2nc(C(F)(F)C(F)(F)F)cs2)c1`, the Ratio in test [2] is 32. Moreover, the MPC8 came out at 80 µg/mL in the test on Pseudomonas aeruginosa [3] and 2.5 µg/mL with Pseudomonas aeruginosa [4].
`CC(C)(C)c1csc(/C=C/c2cccc(NC(=O)Cc3ccccc3C(=O)O)c2)n1`: the MPC8 in the test on Pseudomonas aeruginosa [1] was 0.63 µg/mL; in the test on Pseudomonas aeruginosa [3], 20 µg/mL; in the test with Pseudomonas aeruginosa [4], “<=0.63 ug ml-1”. In addition, in test [2], the Ratio is greater than 32.
For the compound `CC(C)c1csc(/C=C/c2cccc(NC(=O)Cc3ccccc3C(=O)O)c2)n1`, the Ratio in test [2] was greater than 16. The MPC8 was 10 µg/mL in the test with Pseudomonas aeruginosa [3] and “<=0.63 ug ml-1” with Pseudomonas aeruginosa [4].
The matching figures for `CC(C)c1csc(/C=C/c2cccc(NC(=O)[C@H]3OC(C)(C)O[C@@H]3C(=O)O)c2)n1`: 4, 20 µg/mL and 5 µg/mL.
Regarding `CC(C)c1csc(CCc2ccnc(NC(=O)Cc3ccccc3C(=O)O)c2)n1`, the figures for the MPC8 in the test on Pseudomonas aeruginosa [1], in the test on Pseudomonas aeruginosa [3] and in the test on Pseudomonas aeruginosa [4] were 2.5 µg/mL, 10 µg/mL and 5 µg/mL, respectively. Moreover, the Ratio in test [2] was 2.
On to `CC(C)c1csc(COc2ccnc(NC(=O)Cc3ccccc3C(=O)O)c2)n1`, for which the Ratio in test [2] stood at 2. The MPC8 with Pseudomonas aeruginosa [3] came to 5 µg/mL; in the test on Pseudomonas aeruginosa [4], 2.5 µg/mL.
The matching figures for `CC(C)c1csc(/C=C/c2cccc(NC(=O)[C@@H]3OC(C)(C)O[C@H]3C(=O)O)c2)n1`: 2, 40 µg/mL and 20 µg/mL.
In the case of `CC(C)c1csc(/C=C/c2ccnc(NC(=O)Cc3ccccc3C(=O)O)c2)n1`, the MPC8 with Pseudomonas aeruginosa [1] was 0.31 µg/mL; in the test on Pseudomonas aeruginosa [3] it was 10 µg/mL; in the test with Pseudomonas aeruginosa [4] it was greater than 10 µg/mL.
On to `COC(C(=O)Nc1cccc(/C=C/c2nc(C(C)C)cs2)c1)c1ccccc1C(=O)O` (configuration not stated), for which the figures for the MPC8 with Pseudomonas aeruginosa [1], in the test with Pseudomonas aeruginosa [3] and with Pseudomonas aeruginosa [4] were 10 µg/mL, 160 µg/mL and 20 µg/mL, respectively. For the same compound, the Ratio in test [2] was 8.
The matching figures for `CC(C)c1csc(/C=C/c2cccc(NC(=O)Cc3ccccc3C(=O)O)n2)n1`: greater than 80 µg/mL, 80 µg/mL, 20 µg/mL and 4.

These data come from ChEMBL document CHEMBL1136457, “MexAB-OprM-specific efflux pump inhibitors in Pseudomonas aeruginosa. Part 1: discovery and early strategies for lead optimization” (2003).
